KCNK3 block: human KCNK3 channel inhibition, primary screen; O14649; CHO-KCNK3 thallium flux, FluxOR fluorescence; active compounds read low; B-score at 10 µM; 340,000 compounds, 0.84% hits; AID 602410;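 active = B-score under library mean minus 4 SD, starting fluorescence ratio at most library mean plus 5 SD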;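 also: more negative B-score means stronger inhibition of thallium flux through KCNK3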
hERG rescue: hERG (human) protection from proarrhythmic block; Q12809; CHO-hERG, FluxOR thallium flux, dofetilide IC70 present; activation (rescue from dofetilide block), less the hit threshold, % at 10 µM; 310,000 compounds, 0.51% hits; AID 1511;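 active = activation above the mean of controls blocked by dofetilide plus 5 SD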;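 also: thallium influx through hERG after potassium depolarization seen as dye fluorescence rise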
KCNQ1 block: inhibitors of human KCNQ1 potassium channel | P51787 | CHO-K1 KCNQ1, FluxOR thallium flux fluorescence; active compounds read high | B-score at 10 µM | 310,000 compounds, 1.3% hits | AID 2642;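 active = compounds whose thallium flux B-score, printed positive for inhibition, exceeds three library SD while starting fluorescence stays within three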;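 also: channel opened by potassium depolarization with thallium stimulus after 20 min compound exposure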
KCNQ1 act: potentiators or activators of human KCNQ1 potassium channel | P51787 | CHO-K1 KCNQ1, thallium flux FluxOR fluorescence; active compounds read high | B-score at 10 µM | 310,000 compounds, 0.35% hits;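 active = fluorescence ratio B-score, a plate-corrected score, at least three library SD, with initial intensity B-score within 5 SD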
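Material: CHO-K1 cells stably expressing KCNQ1. Medium: assay buffer for compound exposure, DMSO matched across wells. Reagent: K+/Tl+ depolarizing stimulus. Compound dosing: single-concentration screen. Times: 37 °C overnight plating, 90-min dark dye load, 20-min compound pretreatment. Technique: FluxOR Tl+ flux fluorescence.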
Kir21 inh: inhibitors of mouse Kir2.1 inward-rectifier potassium channel. P35561. HEK293-Kir2.1, FluxOR thallium flux fluorescence; active compounds read low. B-score at 10 µM. 310,000 compounds, 0.85% hits;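 active = fluorescence ratio B-score at or below minus 3 SD of library scores, with starting-brightness B-score within 2 SD, cut at about -4.2 in these data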;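 also: channel flux triggered by added potassium and thallium sulfate stimulus; B-score of peak minus minimum fluorescence over baseline after thallium stimulus; more negative B-score means stronger Kir2.1 block with less thallium influx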
Target sequence (P35561 whole entry, looked up): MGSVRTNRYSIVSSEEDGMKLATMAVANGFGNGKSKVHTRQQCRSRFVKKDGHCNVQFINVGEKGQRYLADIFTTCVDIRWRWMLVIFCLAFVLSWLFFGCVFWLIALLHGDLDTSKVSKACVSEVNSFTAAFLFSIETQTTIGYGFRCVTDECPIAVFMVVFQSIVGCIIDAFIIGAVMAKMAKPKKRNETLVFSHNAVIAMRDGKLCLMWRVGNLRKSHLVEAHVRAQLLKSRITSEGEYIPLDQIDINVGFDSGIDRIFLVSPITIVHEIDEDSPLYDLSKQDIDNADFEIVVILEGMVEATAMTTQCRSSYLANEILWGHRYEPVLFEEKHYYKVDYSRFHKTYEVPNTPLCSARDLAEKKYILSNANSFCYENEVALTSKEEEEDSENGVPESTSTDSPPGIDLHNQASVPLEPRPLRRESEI
KCNK9 inh: blocks the human KCNK9 two-pore domain potassium channel | Q9NPC2 | B-score at 10 µM | 310,000 compounds, 1.2% hits | HEK293 KCNK9, FluxOR thallium flux fluorescence; active compounds read low;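 active = ratio B-score over 3 SD below the library mean, with starting fluorescence within 5 SD of its mean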;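 also: negative B-score means less thallium flux so channel inhibition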
Numbers stand for hits; - = inactive; . = no result shown. An excerpt weighted towards active compounds, which were near 3.7% of everything screened.

SMILES	KCNK3 block	hERG rescue	KCNQ1 block	KCNQ1 act	Kir21 inh	KCNK9 inh
Cc1ccc(NP(=O)(Oc2ccccc2F)Oc2ccccc2F)cc1	-	-	6	-	-	-
O=C(C1CC(=O)N(c2ccc(F)c(Cl)c2)C1)N1CCC2(CC1)OCCO2 (stereo unspecified)	-	-	-	-	-	-
O=c1[nH]c(=O)n(-c2ccc(F)cc2)c(O)c1/C=C1\C=Nc2ccccc21	-	-	9	-	-	-
O=C(CF)NC(NC(=S)Nc1cccc([N+](=O)[O-])c1)C(Cl)(Cl)Cl (stereo unspecified)	-	-	6	-	-	-
C=CCn1c(O)c(/C=C2/C=c3ccccc3=N2)c(=O)[nH]c1=S	-	35	-	-	-	-
CN(CC=CCN(C)P(=S)(N1CC1)N1CC1)P(=S)(N1CC1)N1CC1	-	.	.	.	.	.
CCN(CC)C(=O)c1ccc(NC(=O)CNC(C)c2cccc3ccccc23)cc1 (stereo unspecified)	-	-	-	-	-	-
CCOC(=O)c1ccc(-[n+]2c(-c3ccccc3)cc(-c3ccccc3)cc2-c2ccccc2)cc1	-	-	12	-	-11	-
CCCCCn1c(=O)c(C(=O)Nc2ccccc2)c(O)c2ccccc21	-	-	-	-	-	-
Cn1c(=O)cc(OCC(=O)N2CCN(C3CCCCC3)CC2)c2ccccc21	-	-	-	-	-	-
COc1ccc(CCNCc2ccc(Br)cc2)cc1OC	-	-	-	-	-	-
Cn1cc(C(=O)NCc2ccccc2)c2ccccc21	-	-	-	-	-	-
Cc1ccc(-c2cc(-c3ccc(C)cc3)[n+](-c3ccc(C(=O)[O-])cc3)c(-c3ccc(C)cc3)c2)cc1	-	-	8	-	-8.2	-
CCCCn1c(=O)c(C(=O)NC(C)c2ccccc2)c(O)c2ccccc21 (stereo unspecified)	-	-	6	-	-	-
CC1CCCC(C)N1/N=C/c1c[nH]c2ccc(Br)cc12 (stereo unspecified)	-	-	6	-	-4.3	-
Cn1c(O)c(N=Nc2cccc(S(=O)(=O)N3CCOCC3)c2)c(=O)n(C)c1=O	-	-	-	-	-	-
CCn1ccnc1CN1CCCC(C(=O)c2cc(C)c(OC)c(C)c2)C1 (stereo unspecified)	-	-	-	-	-	-
c1ccc2c3c([nH]c2c1)C1(CCNCC1)NCC3	-	-	-	-	-	-
Cc1ccccc1CCNCc1ccc(Br)cc1	-	-	-	-	-9.6	-
Fc1ccc(CN2CCN(c3ccc(Cl)cc3)CC2)cc1	-	-	-	-	-	-
COc1ccc(-c2nc3ccc(C(=O)N4CCC5(CC4)OCCO5)cc3nc2-c2ccc(OC)cc2)cc1	-	-	6	-	-	-
CCC(=O)O[C@H]1CC[C@H]2[C@@H]3CCC4=CC(=O)CC[C@]4(C)[C@H]3CC[C@]12C	-8.7	.	.	.	.	.
C[C@]12CCC3C(CC[C@H]4C[C@H](O)CC[C@]34C)C1C[C@H](O)[C@@H]2O (stereo partly specified)	-	.	.	.	.	.
CCc1ccc(NP(=O)(Oc2ccccc2F)Oc2ccccc2F)cc1	-	-	-	-	-	-7.4
CCc1n[nH]c(CCN)n1	-	-	-	-	-	-
SMILES	KCNK3 block	hERG rescue	KCNQ1 block	KCNQ1 act	Kir21 inh	KCNK9 inh
CCCCCn1c(=O)c(C(=O)NCc2ccncc2)c(O)c2ccccc21	-	-	8	-	-	-7.9
CN1CC(C(=O)c2ccc(Cl)cc2)C(c2ccc(Cl)cc2Cl)C1 (stereo unspecified)	-	-	-	-	-5	-
CCOC(=O)c1cccc(-[n+]2c(-c3ccccc3)cc(-c3ccccc3)cc2-c2ccccc2)c1	-	-	13	-	-11	-
Cc1ccc(-c2cc(-c3ccc(C)cc3)[n+](C)o2)cc1	-	-	-	-	-	-
O=C(CSC1c2ccccc2-c2ccccc21)N/N=C/c1ccccc1O	-	-	9	-	-	-
CCOP(=O)(C#CC(C)(C)C)C(C)(O)c1ccccc1 (stereo unspecified)	-	-	-	-	-	-
CC(=O)c1cn(CCCOc2ccccc2)c2ccccc12	-	-	-	-	-4.6	-

Screening data: PubChem, Johns Hopkins Ion Channel Center
